# Screening data deposited in PubChem by several laboratories.
# This excerpt belongs to a sample that is enriched for hits.
# Diaph act CS = compounds boosting diaphorase resazurin reduction – biochemical, uHTS, resorufin fluorescence, counter-screen for diaphorase-coupled primary assays, primary screen. Diaphorase/resazurin coupled assay, 16 min; hits give high values; 1 = vehicle wells, 0 = NADH-free wells. activation factor at 20 µM. hit rate 0.005% among 190,000;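 active = diaphorase activity raised at least twofold by the compound at 20 µM; inactive = activation factor below 2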
#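 Measured by – red resorufin fluorescence at 544/590 nm excitation/emission · Test system – Clostridium kluyveri diaphorase, purified enzyme · Incubation – reaction time 16 min, room temperature · Buffer or medium – 50 mM HEPES pH 7.4 with 4.542 mM MgCl2, 0.005% Tween 20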
# ABCB1 block = ABCB1 efflux pump inhibitors, primary screen, cell-based, multiplex, flow cytometry, ABCG2 counter-screen; inhibition, % at 6.6 µM; AID 1326, 2008; CCRF-Adr cells, JC-1 efflux; hit rate 0.067% among 190,000; ATP-dependent translocase ABCB1 (Homo sapiens), P08183; in the data active = inhibition above about 40%;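 note: 0% = vehicle and 100% = reference inhibitor; higher value means more JC-1 retained so stronger ABCB1 efflux block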
# FLuc stim CS = FLuc activators, initial screening, artefact control for FLuc-dependent activation tests, biochemical, ATPlite luminescence; ATPlite luciferase biochemical, 10 min; 0 = ATP-free wells, 1 = DMSO control; 200,000 tested, under 10 active; activation factor at 10 µM;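 active = luciferase activation factor, scaled between plate controls, of at least 2 with compound at 10 µM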
#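 System: cell-free luciferase reagent; medium: PBS as buffer for the ATP substrate; doses: test compounds dosed from 2 mM stocks in 100% DMSO; incubation: 10 min, room temperature; measured by: luminescence from luciferase reaction; read-out: luciferase activation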
# FLuc inhib CS = firefly luciferase enzyme inhibitors, primary screen, artefact control for luciferase-based inhibitor screens, biochemical, luminescence, ATPLite; Luciferin 4-monooxygenase (Photinus pyralis), P08659; 10 min; inhibition, % at 10 µM; hit rate 1.5% among 200,000; AID 1006, 2008;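 active = inhibition above about 50% when tested at 10 µM, limit read from the data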
# ABCB6 inh MLPCN = ABCB6 transporter inhibitors, primary screen, K562-ABCB6 cells, flow cytometry, MLPCN library; fluorescence ratio to DMSO, % at 10 µM; hit rate 0.19% among 360,000; AID 602162, 2011; K562-ABCB6 porphyrin accumulation, 1 h; hits give low values; ATP-binding cassette sub-family B member 6 (Homo sapiens), Q9NP58;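 active = fluorescence ratio to DMSO below 75%, the collection mean minus 3 SD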;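 note: signal is porphyrin accumulated inside mitochondria; 100% equals median channel fluorescence of DMSO control wells; lower ratio means ABCB6 inhibition with less porphyrin fluorescence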
# ABCG2 block = ABCG2 efflux pump inhibitors, primary screen, multiplex with ABCB1, IgMXP3 cells, flow cytometry; inhibition, % at 6.6 µM; JC-1 efflux; hit rate 0.1% among 190,000; Broad substrate specificity ATP-binding cassette transporter ABCG2 (Homo sapiens), Q9UNQ0;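 active = inhibition above 80%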;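 note: 0% = DMSO and 100% = nicardipine control wells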
#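 Test system: ABCG2 IgMXP3 and barcoded ABCB1 CCRF-Adr cell mix; Schedule: cells with compound and JC-1, 10 min at 25 °C, rotating, no wash; Technique: flow cytometry of retained JC-1 fluorescence; Measure: % inhibition of efflux relative to nicardipine and DMSO; Controls: nicardipine high and DMSO low controls.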
# ABCB1 single pt = ABCB1 efflux pump inhibitors, confirmation, cell-based, single point, ABCG2 counter-screen. shares compounds with ABCG2 block. CCRF-Adr cells, JC-1 efflux, flow cytometry. inhibition, % at 6.6 µM. hit rate 7% among 270. AID 1451, 2008;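 active = inhibition of pump activity above 50%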;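 note: 0% = DMSO and 100% = nicardipine full pump inhibition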
# ABCG2 single pt = ABCG2 efflux pump inhibitors, confirmation, single point, IgMXP3 cells, ABCB1 counter-screen paired; AID 1453, 2008; inhibition, % at 6.6 µM; hit rate 6% among 270; JC-1 efflux, flow cytometry; shares compounds with ABCG2 block;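 active = inhibition above 50%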;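 note: 0% = DMSO wells and 100% = nicardipine pump inhibitor wells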
# IgMXP3 autofluor = compound autofluorescence in ABCG2-expressing IgMXP3 cells, confirmation, artefact control for ABC transporter inhibitor project, cell-based, 488/530 nm, flow cytometry. hit rate 30% among 270. compound autofluorescence 488/530 nm; hits give high values. shares compounds with ABCG2 block. fluorescence at 6.6 µM;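 active = fluorescence in ABCG2-expressing cells above the plate's control-well mean plus 3 SD, cut at about 15 in these data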;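 note: median cell fluorescence with compound minus that of DMSO-treated control cells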
# CCRF autofluor = compound autofluorescence in ABCB1-expressing CCRF-Adr cells, confirmation, artefact control for ABC transporter inhibitor project, cell-based, 488/530 nm, flow cytometry; hit rate 30% among 270; shares compounds with ABCG2 block; fluorescence at 6.6 µM; compound autofluorescence 488/530 nm; hits give high values;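 active = fluorescence beyond the plate control mean plus 3 SD, with a fluorescence-to-maximum score over 2, cut at about 25 in these data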
# An asterisk follows results filed as active; x = no result shown; + = active, no number.
SMILES,Diaph act CS,ABCB1 block,FLuc stim CS,FLuc inhib CS,ABCB6 inh MLPCN,ABCG2 block,ABCB1 single pt,ABCG2 single pt,IgMXP3 autofluor,CCRF autofluor
O=C1Nc2ccccc2Oc2cc([N+](=O)[O-])cc(Oc3ccccc3)c21,0.9,38,1,0,161,89*,3,17,20*,59*
COc1ccc(-c2nn(-c3ccccc3)cc2/C=C/C(=O)N2CCN(c3ccccn3)CC2)cc1,1,48*,1,-4,91,33,33,22,18*,4.3
Cc1cc(/C=C(\C#N)C(=O)O)c(C)n1CC(C)C,1,+,0.9,7,433,+,-2,-5,40*,4.4
CC(=O)c1ccc(Nc2nc(C(C)N)cs2)cc1 (centres undefined),x,x,x,x,87,x,x,x,x,x
CCOC(=O)c1c(NC(=O)CSc2ncccn2)sc2c1CCN(Cc1ccccc1)C2,0.9,48*,1,-3,100,67,67*,20,47*,109*
COc1ccc(Cc2nc3c4c(ncn3n2)Oc2ccc3ccccc3c2C4c2ccc(OC)c(OC)c2)cc1 (centres undefined),0.8,10,1,2,98,7,30,18,-2.3,-4.1
Cc1ccccc1Nc1nc(-c2cccnc2)nc2ccccc12,0.6,0,1.1,-7,99,2,x,x,x,x
COc1ccc(-c2nc(C)c(C(C)=O)n2O)cc1,0.9,0,0.8,17,84,2,x,x,x,x
CCCS(=O)(=O)NC(=O)C1(C)CCN(C(=O)c2ccccc2OC)C1 (centres undefined),x,x,x,x,102,x,x,x,x,x
S=c1[nH]nc(-c2ccc3ccccc3n2)n1-c1ccc2ncccc2c1,0.6,0,1,3,94,64,6,11,32*,20
O=C(c1ccc(S(=O)(=O)N2CCOCC2)cc1)N1CCc2ccccc21,x,x,x,x,96,x,x,x,x,x
CCOC(=O)c1oc2ccccc2c1COC(=O)CNC(=O)c1ccc(C)cc1,x,x,x,x,93,x,x,x,x,x
COc1ccc(CCNc2cc(N3CCN(C(=O)c4ccc(C)cc4)CC3)ccc2[N+](=O)[O-])cc1OC,0.8,37,1,-2,x,22,26,34,-2,-0.84
O=C(Nc1nnc(-c2ccc(F)cc2)o1)c1cc(Cl)sc1Cl,0.9,-2,1,-3,100,-8,x,x,x,x
Cc1cc(C)c(N=Cc2c(O)n(-c3nccs3)c(=O)c3ccccc23)c(C)c1,0.8,4,1,-3,98,11,x,x,x,x
N/C(=N\OC(=O)c1ccco1)c1ccc(Br)cc1,0.9,0,0.7,34,113,22,x,x,x,x
CCCCCCc1cc2cc(-c3nnc(-c4ccccc4O)o3)c(=O)oc2cc1O,0.9,48*,1.1,-6,372,79,15,11,116*,111*
O=C(NCc1ccccn1)c1cn(-c2ccccc2)nc1-c1ccc(Cl)cc1,0.8,3,1,3,102,83*,-49,23,22*,149*
CCOC(=O)c1sc2ncc([N+](=O)[O-])cc2c1N,x,x,x,x,105,x,x,x,x,x
